Among all 1,300 compounds or so, about 65 (5%) were called active. For the sample, actives were picked, then their nearest neighbours and some compounds at random. Results with a measured potency or affinity are listed apart. Unmarked numbers belong to inactive results.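 The calls were made as follows: active = growth inhibition reaching a set limit at one or more tested doses; inactive = the rest.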
Test: wild-type E. coli BW25113 antibacterial activity – OD615, dose response (AID 638)
Details: at 100 µM (top of the series)
In short: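 Material – E. coli BW25113 wild type · Medium – Kanamycin-supplemented LB broth · Doses – compound dilution series for dose-response · Incubation – 20 h compound exposure, 37 °C · Technique – optical density (absorbance) at 615 nm · Read-out basis – IC50 from 4-parameter logistic, bounds fixed 0–100% · Control set – chloramphenicol at 30 µM final as inhibition control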

Compound | growth inhibition
Clc1ccc(COC(Cn2ccnc2)c2ccc(Cl)cc2Cl)c(Cl)c1 (stereo not given) | 10.9% (active)
Clc1ccc(COC(Cn2ccnc2)c2ccc(Cl)cc2Cl)cc1 (stereo not given) | 4.14%
CN(C)C1(c2nnnn2CCOC(=O)Nc2ccc(Cl)cc2)CCCCC1 | 4.48%
Cc1nn(-c2ccccc2)c(Cl)c1C1C(C#N)=C(N)Oc2c1c(=O)oc1ccccc21 (stereo not given) | 3.35%
CCC(=Nc1ccc(OC)cc1OC)c1c(O)n(C2CCCCC2)c(=O)[nH]c1=O | -2.11%
